High-throughput results: PubChem, SRMLSC
Sampled rows, rich in hits. Any-hit rate of the full collection: about 4.3%.
WT yeast gro inh – growth inhibition of WT strain, primary screen, mitochondrial fusion inhibitor project, WT and mutant strains, chemical genetic; mitochondrial fusion phenotypic screen; inhibition, % at 10 µM; 2.1% of 190,000 active; in the data active = inhibition above about 58%; tested in S. cerevisiae
BB579 growth dn – growth inhibitors of yeast BB579 in restrictive medium, primary screen, yeast lifespan-shortening project, S. cerevisiae. OD615, 48 h. inhibition, % at 10 µM. 0.51% of 140,000 active;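 active = inhibition above a set limit, 3 SD over the mean compound inhibition, cut at about 44% in these data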
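System: Saccharomyces cerevisiae DeaD strain BB579, replicative lifespan model yeast | Buffer or medium: Restrictive glucose-based CSMM-D medium | Times: 4 h preincubation and 48 h exposure at 30 °C | Detection: OD615 turbidity measurement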
Yeast life ext – compounds extending yeast replicative lifespan, primary screen, S. cerevisiae, OD615; S. cerevisiae growth with nicotinamide; deaD strain in restrictive glucose medium; inhibition of the nicotinamide effect, % at 10 µM; 0.68% of 130,000 active; AID 775, 2007;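 active = inhibition above a set limit, placed 3 SD over the median of all compounds, cut at about 26% in these data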;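 also: 0% = nicotinamide-treated wells and 100% = cells grown without nicotinamide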
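Buffer or medium: CSMM-D glucose medium, restrictive; test system: modified budding yeast, DeaD strain; compound: single dose 10 µM compound, 0.25% DMSO; schedule: culture preincubation 4 h, compound exposure 48 h, both 30 °C; detection: optical density (absorbance) at 615 nm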
RAM inhibit – inhibitors of the yeast RAM network, primary screen, dse1pr::URA3 reporter, 5-FOA selection; AID 868, 2007; inhibition, % at 50 µM; S. cerevisiae dse1pr::URA3 reporter, 5-FOA growth OD615, 2 d; analog-sensitive cbk1-as2 kinase mutant strain; 1.8% of 190,000 active;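 active = inhibition above a set limit, 3 SD over mean compound inhibition, cut at about 8.4% in these data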;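 also: 0% = DMSO-only wells with no growth and 100% = 10 µM 1-NA-PP1 full growth; inhibition rescues growth on 5-FOA so higher OD means more RAM inhibition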
Starred values were filed as active, the others as inactive.

Results for CCCCCCCCCS(=O)(=O)N/N=C/c1cccc([N+](=O)[O-])c1 ?
WT yeast gro inh: 88*; BB579 growth dn: -6; Yeast life ext: -3; RAM inhibit: 8.7*

Results for CCC(=C(c1ccc(OC)cc1)c1ccc(OC)cc1)c1cn(CC(O)CN(CCO)CCO)c2ccccc12 (centres undefined) ?
WT yeast gro inh: 98*; RAM inhibit: -2

How did Cc1ccc(CNC(=O)C(Cc2ccccc2)NS(=O)(=O)c2ccc(Br)s2)cc1 (centres undefined) do in these assays?
WT yeast gro inh: 81*; BB579 growth dn: -37; Yeast life ext: 9; RAM inhibit: 2

Results for COC(=O)Cc1cc(=O)n(-c2nc3ccccc3[nH]2)[nH]1 ?
WT yeast gro inh: -4; BB579 growth dn: 72*; Yeast life ext: -6; RAM inhibit: 2

Results for COc1ccc(NC(=O)C2CCN(S(=O)(=O)c3ccc(C)cc3)CC2)cc1OC ?
WT yeast gro inh: -3; BB579 growth dn: -37; Yeast life ext: -6; RAM inhibit: 3

How did Cc1ccc(C2C3=C(CC(C)(C)CC3=O)N=C3c4ccccc4C(=O)C32)cc1 (centres undefined) do in these assays?
WT yeast gro inh: -14; BB579 growth dn: -6; Yeast life ext: 1; RAM inhibit: 5

Results for CCc1nc2cc(CC(=O)O)ccc2o1 ?
WT yeast gro inh: -10; BB579 growth dn: -15; Yeast life ext: -7; RAM inhibit: -1

Results for Cc1ccc(C)c2sc(NC(=O)c3nc4ccccc4s3)nc12 ?
WT yeast gro inh: 14; BB579 growth dn: -22; Yeast life ext: -1; RAM inhibit: 6

What do the screens show for `CCOC(=O)c1sc(=S)n(-c2ccccc2Cl)c1SC`?
WT yeast gro inh: 22; BB579 growth dn: 3; Yeast life ext: -4; RAM inhibit: 8.8*

What do the screens show for `CC(NC(=O)c1ccco1)c1cccc2ccccc12` (centres undefined)?
WT yeast gro inh: -11; BB579 growth dn: -4; RAM inhibit: 0

How did N#Cc1ccccc1OCC(=O)NC(N)=O do in these assays?
WT yeast gro inh: -17; BB579 growth dn: 11; Yeast life ext: -10; RAM inhibit: 2

Results for CCN(CC)c1ccc2c(Cl)c(Br)c(=O)oc2c1 ?
WT yeast gro inh: 77*; BB579 growth dn: -42; Yeast life ext: -1; RAM inhibit: 6

How did COc1ccc(S(=O)(=O)Nc2ccc(CC#N)cc2)cc1 do in these assays?
WT yeast gro inh: 0; BB579 growth dn: -7; Yeast life ext: -14; RAM inhibit: 0

Results for COc1ccc(-c2csc(CCn3nc(C)cc3C)n2)cc1 ?
WT yeast gro inh: 31; RAM inhibit: -1

How did CC(NC(=O)CCCCCCN1C(=O)c2ccccc2C1=O)c1ccc2c(c1)CCCC2 (centres undefined) do in these assays?
WT yeast gro inh: -14; BB579 growth dn: -47; Yeast life ext: 7; RAM inhibit: 11*

How did COc1cccc(N2CCN(CC(=O)Nc3nc4c(s3)CC(C)CC4)CC2)c1 (centres undefined) do in these assays?
WT yeast gro inh: 16; BB579 growth dn: -53; Yeast life ext: -10; RAM inhibit: 0

How did CCOC(=O)CC(=O)CSc1nc(C)nc2c1oc1ccccc12 do in these assays?
WT yeast gro inh: 83*; BB579 growth dn: -27; Yeast life ext: -25; RAM inhibit: 1

What do the screens show for `CN(C)c1ccc(N=Nc2ccccc2C(=O)OCC(=O)N(C)c2ccccc2)cc1`?
WT yeast gro inh: 9; BB579 growth dn: -12; Yeast life ext: -5; RAM inhibit: 10*

What do the screens show for `CC1CN(c2nc3ccccc3nc2C(C#N)C(=O)OC2CCCCC2)CC(C)O1` (centres undefined)?
WT yeast gro inh: 60*; BB579 growth dn: -6; Yeast life ext: 1; RAM inhibit: 5

What do the screens show for `COc1ccnc(-n2cccc2C#N)c1C#N`?
WT yeast gro inh: -12; RAM inhibit: 1

Results for Cc1ccc(NC(=O)COC(=O)CCC(=O)c2ccc(Cl)cc2)cc1S(=O)(=O)N(C)C ?
WT yeast gro inh: 3; BB579 growth dn: -24; Yeast life ext: 0; RAM inhibit: 11*

How did COc1ccc(NC(=O)c2c(C(F)(F)F)nn(C)c2SCc2ccccc2)cc1 do in these assays?
WT yeast gro inh: 20; BB579 growth dn: -16; Yeast life ext: 15; RAM inhibit: 4

How did C/C(=N\Nc1cc(C)nc(-c2ccccc2O)n1)c1ccccc1 do in these assays?
WT yeast gro inh: 47; RAM inhibit: 1

How did CCOC(=O)/C(C#N)=C/c1cc2ccccc2nc1N1CCOCC1 do in these assays?
WT yeast gro inh: 1; BB579 growth dn: -28; Yeast life ext: 1; RAM inhibit: 1
